≈ marks a conversion by molar mass, not a printed value.
What was measured:
Klebsiella pneumoniae = test: Antimicrobial activity against Klebsiella pneumoniae CCM 2318 after 24 hrs by microdilution assay; format: functional
Method in brief: (§1)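 Broth microdilution MIC in Mueller-Hinton broth. Inocula came from 24 h broth cultures grown at 37 °C, were adjusted to 0.5 McFarland and diluted 1:100 in broth. Compounds were tested at final concentrations of 256 to 0.5 µg/mL, with gentamycin at 128 to 0.25 µg/mL. Sealed plates were incubated 24 h at 37 °C. MIC was the lowest concentration with no visible growth. Clear wells were subcultured onto Mueller-Hinton agar. Triplicate.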

[1] = test system: Staphylococcus epidermidis; test: Antimicrobial activity against Staphylococcus epidermidis ATCC 12228 after 24 hrs by microdilution assay; format: functional; method in brief: as §1
Enterococcus faecalis = test: Antimicrobial activity against Enterococcus faecalis ATCC 29212 after 24 hrs by microdilution assay; format: functional; method in brief: as §1
Pseudomonas aeruginosa = test: Antimicrobial activity against Pseudomonas aeruginosa ATCC 27853 after 24 hrs by microdilution assay; format: functional; method in brief: as §1
Salmonella enterica = test: Antimicrobial activity against Salmonella Typhimurium CCM 5445 after 24 hrs by microdilution assay; format: functional, Salmonella enterica subsp. enterica serovar Typhimurium; method in brief: as §1
Escherichia coli = test: Antimicrobial activity against Escherichia coli ATCC 23999 after 24 hrs by microdilution assay; format: functional; method in brief: as §1
Bacillus cereus = test: Antimicrobial activity against Bacillus cereus ATCC 7064 after 24 hrs by microdilution assay; format: functional; method in brief: as §1
Staphylococcus aureus = test: Antimicrobial activity against Staphylococcus aureus ATCC 6538-P after 24 hrs by microdilution assay; format: functional; method in brief: as §1

C[C@@H]1O[C@@H](O[C@H]2[C@H](O)[C@@H](O)[C@H](O[C@H]3CC[C@]4(C)[C@H]5CC=C6[C@H]7CC(C)(C)CC[C@]7(C(=O)O[C@@H]7O[C@H](CO[C@@H]8O[C@H](CO)[C@@H](O)[C@H](O)[C@H]8O)[C@@H](O)[C@H](O)[C@H]7O)CC[C@@]6(C)[C@]5(C)CC[C@H]4C3(C)C)O[C@@H]2CO)[C@H](O)[C@H](O[C@@H]2OC[C@@H](O[C@@H]3OC[C@@H](O)[C@H](O)[C@H]3O)[C@H](O)[C@H]2O)[C@H]1O [SCOPOSIDE B]
MIC (Klebsiella pneumoniae; CCM 2318, 24 h): 64 µg/mL (≈ 47.3 µM) | MIC ([1]; ATCC 12228, 24 h): 128 µg/mL (≈ 94.6 µM) | MIC (Enterococcus faecalis; ATCC 29212, 24 h): 64 µg/mL (≈ 47.3 µM) | MIC (Pseudomonas aeruginosa; ATCC 27853, 24 h): 64 µg/mL (≈ 47.3 µM) | MIC (Salmonella enterica; CCM 5445, 24 h): 64 µg/mL (≈ 47.3 µM) | MIC (Escherichia coli; ATCC 23999, 24 h): 128 µg/mL (≈ 94.6 µM) | MIC (Bacillus cereus; ATCC 7064, 24 h): 16 µg/mL (≈ 11.8 µM) | MIC (Staphylococcus aureus): 256 µg/mL (≈ 189 µM)

C[C@@H]1O[C@@H](O[C@H]2[C@H](OC(=O)[C@]34CCC(C)(C)C[C@@H]3C3=CC[C@@H]5[C@@]6(C)CC[C@H](O[C@@H]7OC[C@H](O)[C@H](O)[C@H]7O)C(C)(C)[C@@H]6CC[C@@]5(C)[C@]3(C)CC4)O[C@H](CO[C@@H]3O[C@H](CO)[C@@H](O)[C@H](O)[C@H]3O)[C@@H](O)[C@@H]2O)[C@H](O)[C@H](O)[C@H]1O [SCOPOSIDE A]
MIC (Klebsiella pneumoniae; CCM 2318, 24 h): 64 µg/mL (≈ 60.4 µM) | MIC ([1]; ATCC 12228, 24 h): 64 µg/mL (≈ 60.4 µM) | MIC (Enterococcus faecalis; ATCC 29212, 24 h): 32 µg/mL (≈ 30.2 µM) | MIC (Pseudomonas aeruginosa; ATCC 27853, 24 h): 64 µg/mL (≈ 60.4 µM) | MIC (Salmonella enterica; CCM 5445, 24 h): 128 µg/mL (≈ 121 µM) | MIC (Escherichia coli; ATCC 23999, 24 h): 8 µg/mL (≈ 7.55 µM) | MIC (Bacillus cereus; ATCC 7064, 24 h): 16 µg/mL (≈ 15.1 µM) | MIC (Staphylococcus aureus): 128 µg/mL (≈ 121 µM)

GENTAMICIN
MIC (Klebsiella pneumoniae): 4 µg/mL | MIC [1]: 1 µg/mL | MIC (Enterococcus faecalis): 16 µg/mL | MIC (Pseudomonas aeruginosa): 2 µg/mL | MIC (Salmonella enterica; Salmonella enterica subsp. enterica serovar Typhimurium): 1 µg/mL | MIC (Escherichia coli): 1 µg/mL | MIC (Bacillus cereus): 4 µg/mL | MIC (Staphylococcus aureus): 1 µg/mL

C[C@@H]1O[C@@H](O[C@H]2[C@H](O[C@H]3CC[C@]4(C)[C@H]5CC=C6[C@H]7CC(C)(C)CC[C@]7(C(=O)O[C@@H]7O[C@H](CO[C@@H]8O[C@H](CO)[C@@H](O)[C@H](O)[C@H]8O)[C@@H](O)[C@H](O)[C@H]7O)CC[C@@]6(C)[C@]5(C)CC[C@H]4C3(C)C)OC[C@H](O)[C@@H]2O[C@@H]2OC[C@@H](O[C@@H]3O[C@H](CO)[C@@H](O)[C@H](O)[C@H]3O)[C@H](O)[C@H]2O)[C@H](O)[C@H](O[C@@H]2OC[C@@H](O)[C@H](O)[C@H]2O)[C@H]1O [SCOPOSIDE C]
MIC (Klebsiella pneumoniae; CCM 2318, 24 h): 64 µg/mL (≈ 43.1 µM) | MIC ([1]; ATCC 12228, 24 h): 64 µg/mL (≈ 43.1 µM) | MIC (Enterococcus faecalis; ATCC 29212, 24 h): 32 µg/mL (≈ 21.5 µM) | MIC (Pseudomonas aeruginosa; ATCC 27853, 24 h): 128 µg/mL (≈ 86.2 µM) | MIC (Salmonella enterica; CCM 5445, 24 h): 64 µg/mL (≈ 43.1 µM) | MIC (Escherichia coli; ATCC 23999, 24 h): 128 µg/mL (≈ 86.2 µM) | MIC (Bacillus cereus; ATCC 7064, 24 h): 32 µg/mL (≈ 21.5 µM) | MIC (Staphylococcus aureus): 64 µg/mL (≈ 43.1 µM)
